Assay results reported in PubChem BioAssay AID652011 (Sanford-Burnham Center for Chemical Genomics, 2013).
Several values for one entry are separate records, joined by “and”; a condition that tells them apart may be missing. Identical values can stand only once.

The molecules below were run against Endothelial PAS domain-containing protein 1 (Homo sapiens) (UniProt Q99814) (assay: HIF reporter inhibition across pancreatic and renal lines – cell-based, luminescence, MIAPaCa-2, 786-0, panel, SAR follow-up (AID 652011)). Details: MIAPaCa-2/PANC HIF reporter, luciferase luminescence, desferoxamine, overnight, HIF2a PANC, run 1; at 99 µM (top of the series).
How it was run: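 Probe or stimulus – desferoxamine stimulus · Times – overnight compound incubation at 37 °C, 10 min reagent · Doses – compounds from 10 mM and 0.3125 mM stocks, 1% DMSO final · Technique – luminescence, One-Glo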

Chain of Endothelial PAS domain-containing protein 1 (Homo sapiens) (Q99814 whole entry, looked up, the tested form may be a part): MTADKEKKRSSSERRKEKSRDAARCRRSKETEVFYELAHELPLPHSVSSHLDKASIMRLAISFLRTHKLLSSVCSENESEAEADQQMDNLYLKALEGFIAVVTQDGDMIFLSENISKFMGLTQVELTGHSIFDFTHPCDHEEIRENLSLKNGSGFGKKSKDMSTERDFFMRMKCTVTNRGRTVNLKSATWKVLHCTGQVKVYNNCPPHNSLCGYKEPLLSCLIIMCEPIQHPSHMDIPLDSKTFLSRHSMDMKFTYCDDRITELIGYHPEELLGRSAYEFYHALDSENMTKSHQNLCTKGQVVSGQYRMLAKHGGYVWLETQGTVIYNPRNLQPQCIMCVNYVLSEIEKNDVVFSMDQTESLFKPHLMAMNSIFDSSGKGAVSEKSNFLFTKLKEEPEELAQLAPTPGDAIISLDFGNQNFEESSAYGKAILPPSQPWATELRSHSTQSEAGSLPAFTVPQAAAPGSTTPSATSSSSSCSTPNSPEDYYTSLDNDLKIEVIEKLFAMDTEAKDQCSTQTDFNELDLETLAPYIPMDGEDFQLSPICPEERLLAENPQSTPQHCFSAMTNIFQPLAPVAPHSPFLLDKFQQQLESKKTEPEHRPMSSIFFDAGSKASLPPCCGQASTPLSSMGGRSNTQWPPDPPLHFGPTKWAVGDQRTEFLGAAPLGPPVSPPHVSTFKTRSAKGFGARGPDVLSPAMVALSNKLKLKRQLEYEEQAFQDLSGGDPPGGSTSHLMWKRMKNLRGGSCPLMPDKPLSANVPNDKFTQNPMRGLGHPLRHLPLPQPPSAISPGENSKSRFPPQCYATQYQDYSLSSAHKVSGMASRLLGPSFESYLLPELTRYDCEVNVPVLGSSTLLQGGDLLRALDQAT

In order of falling inhibition:
1. COC(=O)CCc1nc(-c2ccc(C(C)(C)C)cc2)no1  123%
2. COc1cccc(NC(=O)CCc2nc(-c3ccc(C(C)(C)C)cc3)no2)c1  118%
3. CC(C)(C)c1ccc(-c2noc(CCC(=O)Nc3cccnc3)n2)cc1  118%
4. CC(C)(C)c1ccc(-c2noc(CCC(=O)Nc3ccccc3)n2)cc1  116%
5. CC(C)(C)c1ccc(-c2noc(CCC(=O)N3CCCCC3)n2)cc1  103%
6. CC(C)(C)c1ccc(-c2noc(CCC(=O)NC3CCCCC3)n2)cc1  93.4%
7. CNC(=O)CCc1nc(-c2ccc(C(C)(C)C)cc2)no1  65.3%
8. CCC(C)NC(=O)CCc1nc(-c2ccccc2)no1 (stereo not given)  63.6%
9. CCCCc1ccc(-c2noc(CCC(=O)NC(C)(C)C)n2)cc1  62.8%
10. CC(C)(C)c1ccc(-c2noc(CCC(=O)NC3CC3)n2)cc1  53.7%
11. CNC(=O)CCc1nc(-c2ccc(C)cc2)no1  40.9%
12. CC(C)(C)NC(=O)CCc1nc(-c2ccccc2)no1  35.7%
13. CCNC(=O)CCc1nc(-c2cccc(OC)c2)no1  27.9%
14. CCNC(=O)CCc1nc(-c2ccccc2Cl)no1  26%
15. CCC(C)NC(=O)CCc1nc(-c2ccc(C(C)C)cc2)no1 (stereo not given)  12.1%
16. CNC(=O)CCc1nc(-c2ccc(F)cc2)no1  -27.1%
17. CCCCc1ccc(-c2noc(CCC(=O)NC)n2)cc1  -53%
18. CCc1ccc(-c2noc(CCC(=O)NC(C)CC)n2)cc1 (stereo not given)  -89.5%

With `CC(C)(C)c1ccc(-c2noc(CCC(=O)NCc3ccco3)n2)cc1` the inhibition was 86.1% and 78.5%.
With `CNC(=O)CCc1nc(-c2ccccc2)no1` the inhibition was 11.4% and 50.7%.
